We go through eight molecules from ChEMBL document CHEMBL1817661, “Combining carbochips and mass spectrometry to study the donor specificity for the Neisseria meningitidis β1,3-N-acetylglucosaminyltransferase LgtA” (Bioorg Med Chem Lett, 2011).

Active and inactive are the calls of the source. The rule behind the calls is not given here.

In data set [1] the target is T1, Beta 1,3 N-acetylglucosaminyltransferase (Neisseria meningitidis) (UniProt Q8KHG4).
T1 sequence (whole entry): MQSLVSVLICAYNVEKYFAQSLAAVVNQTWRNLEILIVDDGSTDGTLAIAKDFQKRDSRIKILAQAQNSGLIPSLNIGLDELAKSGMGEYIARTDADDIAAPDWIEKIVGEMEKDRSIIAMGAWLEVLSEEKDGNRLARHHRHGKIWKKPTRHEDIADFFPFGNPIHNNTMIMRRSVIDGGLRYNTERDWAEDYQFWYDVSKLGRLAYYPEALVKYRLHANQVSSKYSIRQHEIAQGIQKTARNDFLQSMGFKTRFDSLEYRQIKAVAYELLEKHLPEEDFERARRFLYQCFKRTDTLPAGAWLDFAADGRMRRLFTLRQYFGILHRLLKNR
Put plainly: Activity of Neisseria meningitidis beta1,3-N-acetylglucosaminyltransferase LgtA assessed as enzyme catalyzed glycosylation using self-assembled monolayers having lactoside as acceptor at 2 mM after 5 to 120 mins by SAMDI MS assay. The procedure, abridged: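 Gold islands (2 mm) carry a monolayer of lactose (10% density) with tri(ethylene glycol) groups. Each donor analog (2 mM) is mixed with LgtA in assay buffer, applied to an island, and incubated in a humidified chamber at 30 °C. Times were 5, 10, 15, 20, 30, 40, 60 and 120 min. Arrays were rinsed with water and ethanol, matrix was applied, and relative glycosylation product was read by SAMDI MS.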

The target of data set [2] is T1, Beta 1,3 N-acetylglucosaminyltransferase (Neisseria meningitidis). Put plainly: Ratio of Vmax to Km for Neisseria meningitidis beta1,3-N-acetylglucosaminyltransferase LgtA assessed as enzyme catalyzed glycosylation using lactose as substrate after 2 to 30 mins by SAMDI analysis. The method, boiled down: (§1)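 Solution-phase reactions: LgtA with lactose azide acceptor (10 mM) and UDP-sugar donor at five concentrations (1–10 mM), 30 °C. Sets stopped at 12 time points. Aliquots mixed with copper bromide and DIPEA and immobilized on monolayer islands (20 min). Yield comes from product/substrate SAMDI peak intensities. Initial velocities are slopes of linear fits of yield vs time. Apparent Km and Vmax are taken from a reciprocal plot.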

Substrate in data set [3]: CC(=O)N[C@H]1[C@@H](OP(=O)(O)OP(=O)(O)OC[C@H]2O[C@@H](n3ccc(=O)[nH]c3=O)[C@H](O)[C@@H]2O)O[C@H](C)[C@@H](O)[C@@H]1O
Nature of the data set: (§2) Activity of Neisseria meningitidis beta1,3-N-acetylglucosaminyltransferase LgtA assessed as enzyme catalyzed glycosylation using lactose as substrate after 2 to 30 mins by SAMDI analysis. The procedure, abridged:
as §1

Substrate in data set [4]: CC(=O)N[C@H]1[C@@H](OP(=O)(O)OP(=O)(O)OC[C@H]2O[C@@H](n3ccc(=O)[nH]c3=O)[C@H](O)[C@@H]2O)O[C@H](C)[C@H](O)[C@@H]1O
Described as §2. The method, boiled down:
as §1

Substrate in data set [5]: CC(=O)N[C@H]1[C@@H](OP(=O)(O)OP(=O)(O)OC[C@H]2O[C@@H](n3ccc(=O)[nH]c3=O)[C@H](O)[C@@H]2O)O[C@H](CO)C[C@@H]1O
Described as §2. The procedure, abridged: as §1

Substrate in data set [6]: CCC(=O)N[C@H]1[C@@H](OP(=O)(O)OP(=O)(O)OC[C@H]2O[C@@H](n3ccc(=O)[nH]c3=O)[C@H](O)[C@@H]2O)O[C@H](CO)[C@@H](O)[C@@H]1O
The description is as §2. The procedure, abridged: as §1

In the case of `[N-]=[N+]=NCC(=O)N[C@H]1[C@@H](OP(=O)(O)OP(=O)(O)OC[C@H]2O[C@@H](n3ccc(=O)[nH]c3=O)[C@H](O)[C@@H]2O)O[C@H](CO)[C@@H](O)[C@@H]1O`, in data set [1], the outcome was inactive.
Take `CC(=O)N[C@H]1[C@@H](OP(=O)(O)OP(=O)(O)OC[C@H]2O[C@@H](n3ccc(=O)[nH]c3=O)[C@H](O)[C@@H]2O)O[C@H](C)[C@H](O)[C@@H]1O`: the Vmax/Km in data set [2] came to 0.038 min⁻¹.
Same read-out and setting: as for `CCC(=O)N[C@H]1[C@@H](OP(=O)(O)OP(=O)(O)OC[C@H]2O[C@@H](n3ccc(=O)[nH]c3=O)[C@H](O)[C@@H]2O)O[C@H](CO)[C@@H](O)[C@@H]1O`, the figure is 0.005 min⁻¹.
Take `CC(=O)N[C@H]1[C@@H](OP(=O)(O)OP(=O)(O)OC[C@H]2O[C@@H](n3ccc(=O)[nH]c3=O)[C@H](O)[C@@H]2O)O[C@H](C)[C@@H](O)[C@@H]1O`: in data set [1], the outcome was Active. For the same molecule, the Vmax/Km in data set [2] came to 0.259 min⁻¹.
For the molecule `CC(=O)N[C@H]1[C@@H](OP(=O)(O)OP(=O)(O)OC[C@H]2O[C@@H](n3ccc(=O)[nH]c3=O)[C@H](O)[C@@H]2O)O[C@H](CO)C[C@@H]1O`, in data set [2], the Vmax/Km worked out at 0.029 min⁻¹.
On the same count and under the same terms, next, `CC(=O)N[C@@H]1[C@H](OP(=O)(O)OP(=O)(O)OC[C@H]2O[C@@H](n3ccc(=O)[nH]c3=O)[C@H](O)[C@@H]2O)O[C@@H](CO)[C@H](O)[C@H]1O` (stereo in doubt; 8): 0.065 min⁻¹; `CC(=O)N[C@@H]1[C@H](OP(=O)(O)OP(=O)(O)OC[C@H]2O[C@@H](n3ccc(=O)[nH]c3=O)[C@H](O)[C@@H]2O)O[C@@H](CO)[C@H](O)[C@H]1O` (stereo in doubt; 1): 1.15 min⁻¹.

B1: Beta 1,3 N-acetylglucosaminyltransferase (Neisseria meningitidis), Q8KHG4 (protein)
chain: T1 sequence (whole entry)
As a reminder, the Km is the substrate concentration at which the rate is half of its maximum. Usually Vmax stands for the rate approached at saturating substrate. For B1, the Km in data set [3] amounted to 1.32 mM; in data set [4], 3.05 mM; in data set [5], 3.28 mM; in data set [6], 21.1 mM. Besides, the Vmax in data set [3] stood at 0.343 mM/min; in data set [4], 0.115 mM/min; in data set [5], 0.097 mM/min; in data set [6], 0.11 mM/min.
